From BindingDB's records for doi:10.1021/jm050851n (University of Arizona, 2006)

Target: Mu-type opioid receptor (Rattus norvegicus, UniProt P33535)
Test: Displacement of [3H]DAMGO from rat mu opioid receptor expressed in HN9.10 cells
In short: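 Membranes from stably transfected HN9.10 neuroblastoma cells in 50 mM Tris pH 7.4 with bacitracin, bestatin, captopril, PMSF and 1 mg/mL BSA. 50 µg membrane, 10 test concentrations, 1.0 nM [3H]DAMGO (Kd level). Nonspecific binding defined with 10 µM naloxone. Duplicates, 3 h at 25 °C, filtration, scintillation counting. Ki from IC50 by Cheng–Prusoff; at least two independent experiments.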

Mu-type opioid receptor, sequence (P33535 whole entry): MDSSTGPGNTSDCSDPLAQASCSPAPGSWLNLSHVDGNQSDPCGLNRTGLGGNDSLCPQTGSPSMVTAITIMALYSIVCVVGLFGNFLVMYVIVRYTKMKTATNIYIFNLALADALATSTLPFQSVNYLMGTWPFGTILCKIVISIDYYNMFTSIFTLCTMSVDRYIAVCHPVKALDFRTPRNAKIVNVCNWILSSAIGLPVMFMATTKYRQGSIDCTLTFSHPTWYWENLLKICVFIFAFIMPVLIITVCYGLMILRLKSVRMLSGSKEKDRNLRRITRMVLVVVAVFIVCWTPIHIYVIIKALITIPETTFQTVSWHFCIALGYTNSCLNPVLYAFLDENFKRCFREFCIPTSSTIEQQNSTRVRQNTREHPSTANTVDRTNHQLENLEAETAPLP

Molecule `CC(=O)N[C@@H](Cc1c[nH]c2ccccc12)C(=O)N[C@@H](CCCCNC(=O)Nc1ccccc1Cl)C(=O)N[C@@H](CC(=O)O)C(=O)N(C)[C@@H](Cc1ccccc1)C(=O)NNC(=O)[C@H](Cc1ccccc1)NC(=O)CNC(=O)[C@@H](C)NC(=O)[C@@H](N)Cc1ccc(O)cc1` [H-Tyr-D-Ala-Gly-Phe-NH-NH-(NMe)Phe-Asp-Lys(Cpac)-Trp-Ac] has an EC50 of 14 nM.
